Laboratory results from ChEMBL document CHEMBL5674890, “Selective inhibition of CBP/p300 HAT by A-485 results in suppression of lipogenesis and hepatic gluconeogenesis” (Cell Death Dis, 2020).
The source made the active and inactive calls. The rule behind the calls is not given here.

Key:
[1] = system: Mus musculus; experiment: Anti-obesity activity in 6 hrs fasted C57BL/6 mouse supplemented with normal chow diet assessed as effect on insulin sensitivity at 20 mg/kg/day, ip administered for 1 week measured by insulin tolerance test; assay type: functional, organism-based; settings: time 1.0 weeks
Method in brief: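 Insulin tolerance test in normal-chow male C57BL/6 mice (8 weeks), after 7 days of ip dosing at 20 mg·kg−1·day−1. 6 h fast, then insulin 0.75 UI/kg body weight ip; blood glucose followed. Mean ± SEM, n = 5–9.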

[2] = system: Mus musculus; experiment: Anti-obesity activity in C57BL/6 mouse supplemented with high fat diet assessed as decrease in body weight at 20 mg/kg/day, ip administered for 1 week; assay type: functional, organism-based; settings: time 1.0 weeks
Method in brief: (§1)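 Male C57BL/6 mice fed high-fat diet for 14 weeks from 5 weeks of age, then ip 20 mg·kg−1·day−1 for 7 days. Body weight, EchoMRI lean/fat mass, and random or 16 h-fasted blood glucose recorded, as the line states.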

[3] = system: Mus musculus; experiment: Anti-obesity activity in C57BL/6 mouse supplemented with high fat diet assessed as effect on total lean mass at 20 mg/kg/day, ip administered for 1 week; assay type: functional, organism-based; settings: time 1.0 weeks; method in brief: as §1
[4] = system: Mus musculus; experiment: Anti-obesity activity in C57BL/6 mouse supplemented with high fat diet assessed as effect on random blood glucose at 20 mg/kg/day, ip administered for 1 week; assay type: functional, organism-based; settings: time 1.0 weeks; method in brief: as §1
[5] = system: Mus musculus; experiment: Inhibition of lipogenesis in C57BL/6 mouse supplemented with high-fat diet assessed as decrease in SCD1 mRNA expression at 20 mg/kg/day, ip administered for 1 week measured by RT-qPCR assay; assay type: functional, organism-based; settings: time 1.0 weeks
Method in brief: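 Male C57BL/6 mice were fed high-fat diet for 14 weeks from 5 weeks of age, then injected ip with 20 mg·kg−1·day−1 for 7 days or given vehicle. Epididymal and inguinal WAT were weighed, examined by H&E, and analysed. Transcripts were measured by Trizol/SYBR Green RT-qPCR; proteins by western blot. n = 5–9; mean ± SEM.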

[6] = system: Mus musculus; experiment: Inhibition of lipogenesis in C57BL/6 mouse supplemented with normal chow diet assessed as decrease in ChREBP mRNA expression at 20 mg/kg/day, ip administered for 1 week measured by RT-qPCR assay; assay type: functional, organism-based; settings: time 1.0 weeks
Method in brief: (§2)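 Eight-week-old male C57BL/6 mice on normal chow were given 20 mg·kg−1·day−1 ip daily for 7 days or vehicle. Epididymal WAT was collected. Lipogenic, adipogenic and fatty-acid-oxidation transcripts were quantified by Trizol extraction and SYBR Green RT-qPCR. FAS, ACC, PPARγ and C/EBPα protein were assessed by western blot. n = 5–9; mean ± SEM.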

[7] = system: Mus musculus; experiment: Inhibition of lipogenesis in C57BL/6 mouse supplemented with normal chow diet assessed as decrease in FAS protein expression at 20 mg/kg/day, ip administered for 1 week measured by western blot analysis; assay type: functional, organism-based; settings: time 1.0 weeks; method in brief: as §2
[8] = system: Mus musculus; experiment: Inhibition of lipogenesis in C57BL/6 mouse supplemented with normal chow diet assessed as decrease in C/EBPalpha mRNA expression at 20 mg/kg/day, ip administered for 1 week measured measured by RT-qPCR assay; assay type: functional, organism-based; settings: time 1.0 weeks; method in brief: as §2
[9] = system: Adipocyte; experiment: Inhibition of lipogenesis in mouse adipocytes isolated stromal vascular cells assessed as decrease in FASN mRNA expression measured after 24 hrs by RT-qPCR assay; assay type: functional, cell-based
Method in brief: (§3)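 Stromal vascular cells from inguinal WAT of C57BL/6 mice, grown in DMEM/F12 + 10% FBS at 37 °C, 10% CO2. At confluence, induced 48 h with 5 μg/ml insulin, 1 μM dexamethasone, 0.5 mM isobutylmethylxanthine, then 6 days in 5 μg/ml insulin; fully differentiated day 8. Mature adipocytes exposed to inhibitor 24 h. Total RNA by Trizol, SYBR Green RT-qPCR; protein by western blot.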

[10] = system: Adipocyte; experiment: Inhibition of lipogenesis in mouse adipocytes isolated stromal vascular cells assessed as decrease in DGAT2 mRNA expression measured after 24 hrs by RT-qPCR assay; assay type: functional, cell-based; method in brief: as §3
[11] = system: Adipocyte; experiment: Inhibition of lipogenesis in mouse adipocytes isolated stromal vascular cells assessed as decrease in PPARgamma protein expression measured after 24 hrs by western blot analysis; assay type: functional, cell-based
[12] = system: Mus musculus; experiment: Inhibition of hepatic lipogenesis in C57BL/6 mouse supplemented with normal chow diet assessed as decrease in triglyceride level at 20 mg/kg/day, ip administered for 1 week measured by Oil red O staining method; assay type: functional, organism-based; settings: time 1.0 weeks
[13] = system: Hepatocyte; experiment: Inhibition of lipogenesis in mouse primary hepatocytes assessed as decrease in HMGCS1 mRNA expression at 3 uM in presence of 100 nM insulin and 5 to 25 mM glucose measured after 18 hrs by RT-qPCR assay; assay type: functional, cell-based
Method in brief: (§4)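 Primary hepatocytes isolated from C57BL/6 mice by two-step perfusion. Cells incubated 18 h with 3 μM inhibitor, with 0 or 100 nM insulin and 5 or 25 mM glucose. Transcripts quantified by SYBR Green RT-qPCR after Trizol RNA extraction; proteins by western blot of lysates. Mean ± SEM.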

[14] = system: Hepatocyte; experiment: Inhibition of lipogenesis in mouse primary hepatocytes assessed as decrease in SCD1 mRNA expression at 3 uM in presence of 100 nM insulin and 5 to 25 mM glucose measured after 18 hrs by RT-qPCR assay; assay type: functional, cell-based; method in brief: as §4
[15] = system: Hepatocyte; experiment: Inhibition of lipogenesis in mouse primary hepatocytes assessed as increase in MCAD mRNA expression at 3 uM in presence of 100 nM insulin and 5 to 25 mM glucose measured after 18 hrs by RT-qPCR assay; assay type: functional, cell-based; method in brief: as §4
[16] = system: Hepatocyte; experiment: Inhibition of glucogenesis in mouse primary hepatocytes stimulated with 100 uM 8-Br-cAMP assessed as decrease in G6Pc mRNA expression at 3 uM in combination with 2 mM metformin measured by RT-qPCR assay; assay type: functional, cell-based
Method in brief: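 Primary mouse hepatocytes given 3 μM compound with 2 mM metformin in the presence of 100 μM 8-Br-cAMP. Gluconeogenic gene mRNA measured by SYBR Green RT-qPCR. Mean ± SEM, three independent experiments.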

[17] = system: Hepatocyte; experiment: Inhibition of glucogenesis in mouse primary hepatocytes stimulated with 100 uM 8-Br-cAMP assessed as effect on HNF4alpha mRNA expression at 3 uM measured after 8 hrs by RT-qPCR assay; assay type: functional, cell-based
Method in brief: (§5)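 Primary mouse hepatocytes treated with 3 μM compound and 100 μM 8-Br-cAMP for 8 h. Trizol RNA, SYBR Green RT-qPCR of the named transcript. Mean ± SEM, three independent experiments.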

[18] = system: Hepatocyte; experiment: Inhibition of glucogenesis in mouse primary hepatocytes stimulated with 100 uM 8-Br-cAMP assessed as effect on FOXO1 mRNA expression at 3 uM measured after 8 hrs by RT-qPCR assay; assay type: functional, cell-based; method in brief: as §5
[19] = target: CREB-binding protein/Histone acetyltransferase p300 (Homo sapiens) (UniProt Q09472+Q92793); experiment: Inhibition of CBP/p300 in human HepG2 cells stimulated with 100 uM 8-Br-cAMP assessed as induction of FOXO1 deacetylation at 3 uM measured after 6 hrs; assay type: cell-based
Method in brief: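 HepG2 cells given 3 μM compound and 100 μM 8-Br-cAMP for 6 h. Endogenous FOXO1 immunoprecipitated and its acetylation detected by immunoblot.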

[20] = system: Hepatocyte; experiment: Inhibition of glucogenesis in mouse primary hepatocytes stimulated with 100 uM 8-Br-cAMP assessed as decrease in PEPCK protein expression at 3 uM in presence of cAMP measured after 16 hrs by western blot

Sequence of CREB-binding protein/Histone acetyltransferase p300 (Homo sapiens) (Q09472 whole entry, looked up): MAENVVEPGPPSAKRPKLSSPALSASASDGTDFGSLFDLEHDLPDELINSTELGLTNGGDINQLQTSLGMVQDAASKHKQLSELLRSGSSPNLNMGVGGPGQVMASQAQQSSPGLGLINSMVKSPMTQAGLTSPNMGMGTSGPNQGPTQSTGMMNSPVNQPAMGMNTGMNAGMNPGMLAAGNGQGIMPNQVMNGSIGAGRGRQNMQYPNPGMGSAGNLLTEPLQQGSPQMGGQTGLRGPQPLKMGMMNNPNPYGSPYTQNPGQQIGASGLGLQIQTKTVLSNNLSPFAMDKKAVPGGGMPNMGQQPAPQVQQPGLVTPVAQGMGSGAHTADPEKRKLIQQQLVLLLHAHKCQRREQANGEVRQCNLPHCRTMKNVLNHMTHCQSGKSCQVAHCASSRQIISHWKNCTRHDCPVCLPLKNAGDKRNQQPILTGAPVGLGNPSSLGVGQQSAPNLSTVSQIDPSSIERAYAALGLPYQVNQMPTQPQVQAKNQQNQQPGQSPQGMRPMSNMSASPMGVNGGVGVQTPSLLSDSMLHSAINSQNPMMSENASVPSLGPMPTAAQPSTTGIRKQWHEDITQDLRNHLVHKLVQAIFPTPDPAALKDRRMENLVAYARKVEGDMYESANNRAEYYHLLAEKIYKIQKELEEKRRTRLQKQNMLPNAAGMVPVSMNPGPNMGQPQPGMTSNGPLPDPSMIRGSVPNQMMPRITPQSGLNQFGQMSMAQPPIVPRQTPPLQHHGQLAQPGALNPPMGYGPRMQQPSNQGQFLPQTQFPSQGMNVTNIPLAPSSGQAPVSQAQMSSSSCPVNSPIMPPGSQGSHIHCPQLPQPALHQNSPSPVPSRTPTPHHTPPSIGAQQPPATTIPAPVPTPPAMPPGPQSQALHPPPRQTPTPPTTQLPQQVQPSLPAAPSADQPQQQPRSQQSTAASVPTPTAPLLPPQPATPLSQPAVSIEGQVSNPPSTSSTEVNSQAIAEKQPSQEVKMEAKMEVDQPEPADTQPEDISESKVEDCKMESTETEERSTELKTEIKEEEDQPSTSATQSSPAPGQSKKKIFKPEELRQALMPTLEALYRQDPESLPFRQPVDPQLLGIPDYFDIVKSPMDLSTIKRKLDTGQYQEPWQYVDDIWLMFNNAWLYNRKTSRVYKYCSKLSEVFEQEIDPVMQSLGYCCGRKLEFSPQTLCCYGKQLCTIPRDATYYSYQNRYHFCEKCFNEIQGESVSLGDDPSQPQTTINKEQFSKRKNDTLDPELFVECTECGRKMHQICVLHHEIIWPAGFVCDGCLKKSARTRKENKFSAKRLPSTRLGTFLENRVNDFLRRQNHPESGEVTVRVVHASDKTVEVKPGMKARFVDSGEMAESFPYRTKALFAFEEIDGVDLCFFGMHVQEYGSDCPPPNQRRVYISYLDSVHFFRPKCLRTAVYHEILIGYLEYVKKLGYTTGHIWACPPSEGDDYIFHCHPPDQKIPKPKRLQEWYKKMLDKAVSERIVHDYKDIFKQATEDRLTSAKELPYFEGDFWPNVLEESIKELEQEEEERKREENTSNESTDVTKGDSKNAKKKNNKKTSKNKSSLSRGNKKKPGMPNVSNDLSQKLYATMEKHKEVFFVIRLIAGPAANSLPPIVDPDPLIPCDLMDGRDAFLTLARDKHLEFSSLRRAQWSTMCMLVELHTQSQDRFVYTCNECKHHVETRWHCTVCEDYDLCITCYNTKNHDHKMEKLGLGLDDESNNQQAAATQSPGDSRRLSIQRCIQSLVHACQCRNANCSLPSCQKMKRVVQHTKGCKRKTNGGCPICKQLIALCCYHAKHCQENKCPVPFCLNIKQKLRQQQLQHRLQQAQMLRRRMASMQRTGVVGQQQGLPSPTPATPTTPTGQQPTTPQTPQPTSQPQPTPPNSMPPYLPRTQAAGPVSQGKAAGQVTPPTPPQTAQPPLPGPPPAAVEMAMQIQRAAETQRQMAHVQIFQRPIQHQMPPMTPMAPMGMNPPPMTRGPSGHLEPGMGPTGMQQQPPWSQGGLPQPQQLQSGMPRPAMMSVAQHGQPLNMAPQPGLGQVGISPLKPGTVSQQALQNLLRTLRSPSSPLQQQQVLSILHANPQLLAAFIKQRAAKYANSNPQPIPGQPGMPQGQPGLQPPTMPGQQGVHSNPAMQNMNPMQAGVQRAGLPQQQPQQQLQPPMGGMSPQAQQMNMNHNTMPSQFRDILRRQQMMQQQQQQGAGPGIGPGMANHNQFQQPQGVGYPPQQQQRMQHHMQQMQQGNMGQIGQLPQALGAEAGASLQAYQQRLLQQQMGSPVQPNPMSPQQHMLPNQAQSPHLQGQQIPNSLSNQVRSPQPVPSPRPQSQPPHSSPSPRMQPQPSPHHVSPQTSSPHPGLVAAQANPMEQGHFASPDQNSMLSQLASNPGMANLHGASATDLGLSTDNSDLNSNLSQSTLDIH
Sequence of CREB-binding protein/Histone acetyltransferase p300 (Homo sapiens) (Q92793 whole entry, looked up): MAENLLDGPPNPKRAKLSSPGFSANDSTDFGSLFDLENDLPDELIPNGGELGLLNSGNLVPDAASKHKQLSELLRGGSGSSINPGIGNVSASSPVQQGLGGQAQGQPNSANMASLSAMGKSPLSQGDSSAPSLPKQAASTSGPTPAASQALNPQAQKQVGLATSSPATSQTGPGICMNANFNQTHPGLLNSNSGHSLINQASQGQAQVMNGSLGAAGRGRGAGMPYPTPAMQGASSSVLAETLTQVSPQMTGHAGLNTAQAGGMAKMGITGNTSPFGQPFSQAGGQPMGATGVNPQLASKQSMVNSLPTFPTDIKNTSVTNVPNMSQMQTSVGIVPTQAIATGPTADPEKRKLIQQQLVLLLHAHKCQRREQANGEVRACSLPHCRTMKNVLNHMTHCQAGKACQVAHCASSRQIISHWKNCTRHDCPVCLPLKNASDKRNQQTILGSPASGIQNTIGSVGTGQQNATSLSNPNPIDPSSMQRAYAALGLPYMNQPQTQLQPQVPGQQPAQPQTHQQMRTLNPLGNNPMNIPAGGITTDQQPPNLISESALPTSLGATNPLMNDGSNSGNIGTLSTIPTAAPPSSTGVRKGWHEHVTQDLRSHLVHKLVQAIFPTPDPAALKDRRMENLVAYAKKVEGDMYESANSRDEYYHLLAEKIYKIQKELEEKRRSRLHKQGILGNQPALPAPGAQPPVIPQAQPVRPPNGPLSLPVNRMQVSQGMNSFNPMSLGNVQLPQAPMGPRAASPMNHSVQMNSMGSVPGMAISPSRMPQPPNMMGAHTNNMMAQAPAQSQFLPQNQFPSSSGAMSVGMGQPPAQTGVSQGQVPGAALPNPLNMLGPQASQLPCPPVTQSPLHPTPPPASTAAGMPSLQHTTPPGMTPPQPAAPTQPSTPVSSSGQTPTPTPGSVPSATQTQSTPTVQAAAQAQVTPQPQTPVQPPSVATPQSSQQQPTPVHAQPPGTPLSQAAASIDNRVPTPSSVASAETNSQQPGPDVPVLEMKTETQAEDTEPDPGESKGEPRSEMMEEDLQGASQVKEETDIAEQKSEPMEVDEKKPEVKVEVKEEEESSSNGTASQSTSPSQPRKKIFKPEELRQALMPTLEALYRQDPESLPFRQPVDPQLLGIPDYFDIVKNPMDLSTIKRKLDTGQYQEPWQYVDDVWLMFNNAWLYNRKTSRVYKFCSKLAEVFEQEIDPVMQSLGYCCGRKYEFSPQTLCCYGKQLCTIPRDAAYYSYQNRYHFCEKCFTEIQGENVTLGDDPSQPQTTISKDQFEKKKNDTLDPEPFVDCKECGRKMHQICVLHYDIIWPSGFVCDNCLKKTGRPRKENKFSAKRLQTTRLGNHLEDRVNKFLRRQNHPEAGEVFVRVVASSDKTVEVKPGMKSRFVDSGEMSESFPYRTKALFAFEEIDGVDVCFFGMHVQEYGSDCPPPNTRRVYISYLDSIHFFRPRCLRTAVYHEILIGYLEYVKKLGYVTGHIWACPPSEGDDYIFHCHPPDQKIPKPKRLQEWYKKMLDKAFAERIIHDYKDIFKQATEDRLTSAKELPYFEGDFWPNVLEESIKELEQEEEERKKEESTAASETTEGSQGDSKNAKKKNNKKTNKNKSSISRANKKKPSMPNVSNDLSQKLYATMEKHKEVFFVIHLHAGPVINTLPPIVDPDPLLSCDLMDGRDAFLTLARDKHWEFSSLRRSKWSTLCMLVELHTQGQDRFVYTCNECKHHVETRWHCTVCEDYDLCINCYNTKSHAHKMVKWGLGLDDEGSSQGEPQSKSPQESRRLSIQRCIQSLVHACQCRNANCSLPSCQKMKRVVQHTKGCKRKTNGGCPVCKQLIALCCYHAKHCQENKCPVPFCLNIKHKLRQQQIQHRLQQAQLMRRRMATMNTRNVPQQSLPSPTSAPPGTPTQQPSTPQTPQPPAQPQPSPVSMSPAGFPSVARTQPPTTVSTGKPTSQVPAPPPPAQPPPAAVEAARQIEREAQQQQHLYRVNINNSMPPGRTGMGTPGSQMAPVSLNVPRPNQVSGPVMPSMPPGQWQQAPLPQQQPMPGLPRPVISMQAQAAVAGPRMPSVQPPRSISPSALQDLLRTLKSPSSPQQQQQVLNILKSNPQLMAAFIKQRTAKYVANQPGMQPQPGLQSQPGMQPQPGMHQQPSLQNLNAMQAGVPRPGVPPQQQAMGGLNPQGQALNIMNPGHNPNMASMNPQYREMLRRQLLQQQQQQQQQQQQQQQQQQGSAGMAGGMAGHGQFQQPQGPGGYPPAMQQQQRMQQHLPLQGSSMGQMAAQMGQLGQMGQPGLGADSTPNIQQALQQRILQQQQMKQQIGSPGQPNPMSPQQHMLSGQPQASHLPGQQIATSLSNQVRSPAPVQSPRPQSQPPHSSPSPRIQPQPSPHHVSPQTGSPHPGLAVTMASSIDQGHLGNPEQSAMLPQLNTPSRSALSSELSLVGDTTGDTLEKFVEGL

**Q.** Which results are given for `CNC(=O)Nc1ccc2c(c1)CCS21OC(=O)N(CC(=O)N(Cc2ccc(F)cc2)[C@@H](C)C(F)(F)F)C1=O` (stereo not given in full)?
**A.** Activity [1]: inactive; Activity [2]: Active; Activity [3]: inactive; Activity [4]: inactive; inhibition [5]: Active; inhibition [6]: Active; inhibition [7]: Active; inhibition [8]: Active; inhibition [9]: Active; inhibition [10]: Active; inhibition [11]: Active; inhibition [12]: Active; inhibition [13]: Active; inhibition [14]: Active; inhibition [15]: Active; inhibition [16]: Active; inhibition [17]: inactive; inhibition [18]: inactive; inhibition [19]: Active; inhibition [20]: Active
